An excerpt weighted towards active compounds, which were near 1.9% of everything screened.
HCV core dimer – blocks dimerization of HCV core protein | TR-FRET GST/Flag-core106 dimerization, 1536-well | inhibition, % at 5 µM | 300,000 compounds, 0.33% hits | AID 1899;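 active = inhibition above the mean of all tested compounds plus 3 SD, set per screening campaign, cut at about 45% in these data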
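System: GST-tagged and Flag-tagged HCV core protein residues 1-106 / Input: core106 proteins, GST 13.5 nM and Flag 17 nM / Buffer or medium: KF-containing HEPES buffer, pH 7.45, DTT, CHAPS, BSA / Probe or stimulus: Eu-anti-GST and XL665-anti-Flag labelled anti-tag antibodies / Schedule: 4 h, 22.5 °C incubation / Technique: TR-FRET 671 and 617 nm emission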
NadD inh – inhibitors of Staphylococcus aureus NadD. inhibition, % at 20 µM. 360,000 compounds, 0.78% hits. purified NadD enzyme, colorimetric absorbance read-out; in the data active = inhibition above about 26%
VIM-2 inhibitor – inhibitors of Pseudomonas aeruginosa VIM-2 metallo-beta-lactamase. purified VIM-2, nitrocefin hydrolysis, epi-absorbance fluorescence. inhibition, % at 5.6 µM. 290,000 compounds, 0.89% hits. AID 1527;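 active = inhibition above the mean of all tested compounds plus 3 SD, cutoff set per screening run, cut at about 7.5% in these data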;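 note: red hydrolysis product quenches plate fluorescence so inhibitors raise well fluorescence; 0% = enzyme with DMSO and 100% = DMSO without enzyme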
IMP-1 inhibitor – inhibitors of Pseudomonas aeruginosa IMP-1 metallo-beta-lactamase. purified IMP-1, nitrocefin hydrolysis, epi-absorbance fluorescence. inhibition, % at 5.6 µM. 290,000 compounds, 0.45% hits;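 active = inhibition above the mean plus 3 SD of all compounds in the same screening run, cut at about 4.5% in these data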;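 note: 0% = IMP-1 with DMSO and 100% = DMSO wells lacking enzyme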
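System: purified IMP-1; amount: IMP-1 0.2 nM before substrate addition; compound: single dose, 5.6 µM; times: 25 °C, 15 min preincubation, 25 min reaction; signal: Epi-absorbance via hydrolysed-nitrocefin quenching of white-plate fluorescence, 480/530 nm, EDTA stop; benchmarks: DMSO with and without IMP-1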
NadD inh conf – NadD (S. aureus) inhibition, single concentration confirmation; purified S. aureus NadD, colorimetric enzyme assay; inhibition, % at 20 µM; 2,000 compounds, 13% hits; shares compounds with NadD inh; AID 624309; in the data active = inhibition mostly above about 42%, no sharp cut-off; inactive = mostly below about 42%
Numbers without * were called inactive; ! = not confirmed by another sample.

`Cc1nnc(SCc2nnc(-c3ccccc3Br)o2)s1` gave HCV core dimer 9, NadD inh -3, VIM-2 inhibitor -3 and IMP-1 inhibitor -4.
`COc1cc2c(C#N)c(N3CCCCC3)nc(N)c2c(N)n1` gave HCV core dimer 19, NadD inh 7, VIM-2 inhibitor 0 and IMP-1 inhibitor 0.
`CC(=O)Nc1cc(-c2ccccc2Cl)cn2c(-c3ccc(S(C)(=O)=O)cc3)cnc12` gave NadD inh 10.
`O=C(C[N+]12CC[N+](CC(=O)c3ccc(F)cc3)(CC1)CC2)c1ccc(F)cc1` gave HCV core dimer 2, NadD inh -5, VIM-2 inhibitor -1 and IMP-1 inhibitor -1.
`COc1ccccc1NC(=O)C(=O)NNC(=O)COc1ccc2ccccc2c1` gave HCV core dimer 20, NadD inh 34*, VIM-2 inhibitor -3, IMP-1 inhibitor -3 and NadD inh conf 33.
Screening CCOc1cc(/C=C(\C#N)c2nc3ccccc3[nH]2)ccc1OC(C)C(=O)O (stereo not drawn) returned HCV core dimer -13, NadD inh -2, VIM-2 inhibitor -2 and IMP-1 inhibitor -3.
Cc1c(OCC(=O)NC(Cc2ccc(Cl)cc2)C(=O)O)ccc2c3c(c(=O)oc12)CCCC3 (stereo not drawn) was read as HCV core dimer 7, NadD inh 7, VIM-2 inhibitor 1 and IMP-1 inhibitor -4.
For O=C1Nc2cc(C(=O)NCCN3CCCCCC3)ccc2S/C1=C\c1ccccc1 the results were HCV core dimer -7, NadD inh 44*, VIM-2 inhibitor 4, IMP-1 inhibitor -3 and NadD inh conf -17.
COC(=O)c1[nH]nc(-c2ccccc2)c1-c1ccccc1 was read as HCV core dimer 1 and NadD inh 1.
For CC1CCCCC1NC(=O)COC(=O)c1c2c(nc3ccccc13)/C(=C\c1ccco1)CC2 (stereo not drawn) the results were NadD inh 79* and NadD inh conf 51*.
Screening CCOc1ccc(CCN2C(=O)C(=O)N([C@@H](Cc3ccc(O)cc3)CN3CCC[C@@H]3CN3C(=O)C(=O)NC[C@@H]3Cc3ccccc3)C[C@@H]2Cc2ccccc2)cc1 returned NadD inh 29* and NadD inh conf 43.
`CNc1ccc(Br)cc(C(=O)/C=C/c2cc(OC)ccc2OC)c1=O` gave HCV core dimer 24, NadD inh 23, VIM-2 inhibitor -2 and IMP-1 inhibitor -1.
Screening Oc1ccc(/C=N/Nc2ccccc2)cc1 returned HCV core dimer -4, NadD inh 3, VIM-2 inhibitor -4 and IMP-1 inhibitor 0.
`NC(CSC1(c2ccc(Cl)cc2)c2ccccc2-c2ccccc21)C(=O)O` (stereo not drawn) gave NadD inh 41* and NadD inh conf 57*.
`CCCCNC(=O)C1(NC(=O)Nc2ccc(C)cc2)CCCCC1` gave HCV core dimer 0, NadD inh -2, VIM-2 inhibitor -2 and IMP-1 inhibitor -5.
CC(C)c1nc2sc3c(NCc4ccco4)ncnc3c2c2c1COC(C)(C)C2 was read as HCV core dimer 15, NadD inh 26, VIM-2 inhibitor 0 and IMP-1 inhibitor -2.
COc1ccccc1N1CCN(CCCCN2C(=O)C3CCCCN3C2=O)CC1 (stereo not drawn) was read as HCV core dimer -3, NadD inh -3, VIM-2 inhibitor -1 and IMP-1 inhibitor 0.
`Nc1[nH]c(C(=O)c2ccccc2)c(-c2ccccc2Br)c1C(=O)NCc1ccc(-c2ccccc2)cc1` gave NadD inh 36* and NadD inh conf 50*.
CCc1cccc(CC)c1NC(=O)C1SC(=Nc2ccccc2C)C(c2nc3ccccc3s2)=C1N (stereo not drawn) was read as HCV core dimer 23, NadD inh 32*, VIM-2 inhibitor -4, IMP-1 inhibitor -6 and NadD inh conf 6.
For COc1ccc2cc3[n+](cc2c1O)CCc1cc2c(cc1-3)OCO2 the results were NadD inh 41* and NadD inh conf 32.
`COc1cccc(/C=N/Nc2nn3cnnc3c3ccccc23)c1O` gave HCV core dimer 5, NadD inh -2, VIM-2 inhibitor 0 and IMP-1 inhibitor -3.
For O=S(=O)(Nc1cccc(-c2cn3cccnc3n2)c1)c1ccc(-c2ccccc2)cc1 the results were HCV core dimer 50*, NadD inh 40*, VIM-2 inhibitor -4, IMP-1 inhibitor -3 and NadD inh conf 41.
Cc1cc(C)nc(NS(=O)(=O)c2ccc(NC(=O)CN3C(=O)S/C(=C\c4ccccc4)C3=O)cc2)n1 was read as HCV core dimer 10, NadD inh 41*, VIM-2 inhibitor -5, IMP-1 inhibitor -3 and NadD inh conf 44.
Screening CC1(C)Cc2c(sc3c2c(=N)n(Cc2ccco2)c(=O)n3Cc2ccc(Cl)cc2)CO1 returned HCV core dimer 26, NadD inh 32*, VIM-2 inhibitor -3, IMP-1 inhibitor -3 and NadD inh conf 20.
Screening O=C(CSc1ccccn1)Nc1ccc2c(c1)C(=O)c1ccccc1C2=O returned HCV core dimer 8, NadD inh 6, VIM-2 inhibitor 0 and IMP-1 inhibitor -3.
CCCCC1=CC2=CC(=O)C(C)(OC(=O)CCc3ccccc3)C(=O)C2=CO1 (stereo not drawn) was read as HCV core dimer 10, NadD inh 66* and NadD inh conf 39*.
`CC(=O)c1cc(CN2CCN(C3CCN(C(C)C)CC3)C(CCO)C2)cs1` (stereo not drawn) gave HCV core dimer -5, NadD inh -2, VIM-2 inhibitor -3 and IMP-1 inhibitor -2.
O=C(Nc1ccc(-c2csc(Nc3cccc(C(F)(F)F)c3)n2)cc1)c1cc([N+](=O)[O-])cc(C(F)(F)F)c1 was read as HCV core dimer 19, NadD inh 33* and NadD inh conf 5.
O=C(NCc1nc2ccccc2[nH]1)C1=C[C@@H](c2csc3ccccc23)C[C@@H](OCc2ccc(CO)cc2)O1 was read as HCV core dimer 19, NadD inh 34*, VIM-2 inhibitor -5, IMP-1 inhibitor -2 and NadD inh conf 39.
Screening COc1cnc(-c2ccccn2)nc1NC(C)C returned HCV core dimer -2, NadD inh 0, VIM-2 inhibitor 7 and IMP-1 inhibitor -3.
Cc1ccc(N2CC(C(=O)Nc3nnc(SCC(=O)Nc4cc(C)on4)s3)CC2=O)cc1 (stereo not drawn) was read as HCV core dimer 28, NadD inh 39*, VIM-2 inhibitor 1, IMP-1 inhibitor -1 and NadD inh conf 2.
Screening CCOC(=O)/C=C1\CC(C(=O)OCC)Oc2c(OC)cccc21 (stereo not drawn) returned NadD inh 39* and NadD inh conf 38.

High-throughput results from PubChem BioAssay.
